Laboratory results from the RNAGym collection of RNA variant scans (doi:10.1126/science.aae0568).
Fewer inactive variants are shown than the library holds.

B1: tRNA (parent)
chain: GUUCCGUUGGCGUAAUGGUAACGCGUCUCCCUCCUAAGGAGAAGACUGCGGGUUCGAGUCCCGUACGGAACG

Variants of: B1
Test: yeast fitness relative to wild type (ratio to wild type); higher = fitter; tRNA-Arg(CCU), competitive growth, 37 C, YPD
Outline: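 For this measurement, the tRNA-Arg(CCU) gene was varied by chemical synthesis at a 3% per-site mutation rate across 69 sites, and each variant was placed at the native genomic locus in Saccharomyces cerevisiae. The pooled strains went through a 24-hour competition in YPD at 37°C in six parallel replicates, with amplicons from start and end populations read by 100-nucleotide paired-end sequencing. Darwinian fitness relative to wild type followed from the change in each genotype's frequency. Genotypes needed ≥ 100 starting reads, and estimates < 0.5 were set to 0.5.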

Variant | yeast fitness
C4U C30U A57G G68A | 0.525
A15G U26C G56A A69U | ≤ 0.5
G10C C60U C62U A70C | ≤ 0.5
C33U G56A C61G C66U | ≤ 0.5
A20U C30G | 0.61
G10C C30A C66A | ≤ 0.5
C4A C30U C55U | ≤ 0.5
U26G G48A C61U | 0.94
C33U C55U A70U | 0.627
U26A A45U | 1.03
C5A C24G U26A C29G U32A | 0.531
C33G C62U | 0.758
A42U G48C C61A | 0.643
G18A A21C C30U C34A | ≤ 0.5
A15U C62A | 0.624
U7C A21U C24A C62U U64C | 0.661
A21G A37C A57C | ≤ 0.5
U8G A70U | 0.59
U8C A21G A70G | 0.747
A15U C60G C66G | ≤ 0.5
U2G U3C A21C | ≤ 0.5
C29A A40U | 0.684
C30A C31U C60G | 0.565
C24A U26C U54A C60U A69C | 0.819

Variant | yeast fitness
G17C C24G C34U | 0.527
C24A A36C | 0.531
U2A C34U G48A C60U | 0.602
C4A A42U | 0.716
A45U G50A G63A G68C A69U | ≤ 0.5
C4A A40U A43U A70U | ≤ 0.5
A15C C22U U54A | 0.636
G9C C29G C31U C34G A42G | 0.535
G10C A43C C49U | ≤ 0.5
G23C G58U | 0.565
C5G G51C A65C | ≤ 0.5
C5U G41A | 0.906
C31A G44A C55G A70G | ≤ 0.5
C22A A69C A70G | 0.638
U8A A21U C30U G48A G67C A69U | ≤ 0.5
C29G A37U | 0.566
U13C G58A | 0.891
U13C G58C | 0.922
U19A C22U A37C G38C | 0.516
G9A C11U A36C A57G G68C | ≤ 0.5
C60A C61A G63A | 0.605
U3C U8A A15C C31G C49U A57U G67C | ≤ 0.5
A20U A37C U53A | 0.682
C11U A14G G51C A69U | ≤ 0.5

Variant | yeast fitness
G25C C46A G58A G63U | 0.604
G17A U32C | 0.704
A15U U32A C33G U53A | ≤ 0.5
U28C C29G C30G A36G | ≤ 0.5
A42G U59A | 0.939
U7A G38A G52C A57C | ≤ 0.5
A36G A45C A57C U64A G68A | ≤ 0.5
G50A G52C | 0.663
G17A A36G C66U | 0.65
C5G C31U A36C G38A | 0.557
G41C C49A | 0.572
C4G U16A A36C A57C C61A U64C | ≤ 0.5
U8A C34G | ≤ 0.5
G9U C27U C29A A69U | ≤ 0.5
U19A C22G C30G A42G C46G | 0.741
A42C G51A | 0.849
A69U A70U | 1.03
A45U G48C | 0.857
C5U G9A C22A C55G | ≤ 0.5
G39C A42C C62U A69C | ≤ 0.5
U13C C29A G51C G63A | ≤ 0.5
U3A G52A | 0.764
U35G C46U A65C G67C | ≤ 0.5
U8G C24G C55A A65U | ≤ 0.5

Variant | yeast fitness
G25A U32A U54G G56A | ≤ 0.5
U2C U28C A37U U53A | 0.547
C5G C22U A37G G50C | ≤ 0.5
C31G G67C A69U | ≤ 0.5
U8G C31G G41C G50C C60U A69C | ≤ 0.5
C5A G39A C49U | 0.541
U8A A69G | 0.604
A15U G23C C33A G63A | ≤ 0.5
G6C A14U A70C | 0.591
U3G C24U U28C | 0.599
U2C A14G G18A U32A U59A | ≤ 0.5
G17A U59C | 0.62
G9C G23C | 0.573
C34G A36U G58A | 0.605
U3A G6C C31A U47G C62A | ≤ 0.5
U13A G56A | 0.927
C27A A45U | 0.839
U28G C29A G52C A57U | ≤ 0.5
U7A C66U | 0.762
C5G A14U G25A G56A G67A | ≤ 0.5
A14G A15U G25C U54A | ≤ 0.5
U13A G23C A37C G38A | 0.554
C22A C49G G67A | ≤ 0.5
G18A C30U A40U G44C | ≤ 0.5

Variant | yeast fitness
U3A C24A C34U U54G | ≤ 0.5
G10C U13C A15C C24U U54C C60A C62A | ≤ 0.5
U8G G9U C30A C61A | 0.539
C24G C30G G39A G52A C55U | ≤ 0.5
C11U A15U U19G A20G G67C | ≤ 0.5
U3A A20G C55G C61U | ≤ 0.5
C22U C24U C33G | 0.502
G25C G51A | 1.01
A15G A65G A70C | 0.714
U7G A40C C55G | 0.591
A15U G56C G67U | ≤ 0.5
G6A G9C C31U | ≤ 0.5
G12A A14C C31G A65C | ≤ 0.5
C29U C31U U54G G68A | ≤ 0.5
C34G A57G | 0.568
U2G A14U | 0.502
C5A C11U C31G A70U | ≤ 0.5
C5G C24U C66A | ≤ 0.5
G6C G25C A37U G39C C62G | ≤ 0.5
C60U C61G G67A | ≤ 0.5
C29U C33G | 0.689
U2C C29U | 0.81
A57U G58C | 0.636
A21C A43G G58C | ≤ 0.5

Variant | yeast fitness
A20G C29A A65C | 0.544
A37G C49U | 0.819
C5U A20C A36G | 0.632
U16G G25A U28G C34U G63C | ≤ 0.5
C31G G48C | 0.811
C22G A43C C55G | 0.577
U28A G68A | 0.581
C5U G12A A40U G44U A45G C60A | ≤ 0.5
G18C C49U G56C G58A | ≤ 0.5
A20C G52A G68A | ≤ 0.5
C33U C46U G68C | 0.615
G18C U19G A20G C33A U35C C66A | ≤ 0.5
A40U U53C | 0.735
C24G C31U | 0.571
G18C U26G C55G | ≤ 0.5
C30G A57U C60G A65U | 0.531
C4A C24G A69U | ≤ 0.5
C31A C60A A65U | 0.619
C29G A40U C66U | ≤ 0.5
G9C C46G C61G A65C | ≤ 0.5
A14U C29G | 0.692
C49U G63C | 0.703
U8C A15C U32C C61U A65U C66U | ≤ 0.5
C22U C27U A57U C61G | 0.574

Variant | yeast fitness
C5A U28G C30G A40C A42U | ≤ 0.5
G9C C27U U53A | 0.548
C49G G67A | 0.908
G10C C34U C60A G67A | ≤ 0.5
G10A A20U A70C | 0.579
G48C C60A | 0.644
G17C G18C A20G C30A G50A A69C | ≤ 0.5
U7C A69C | 0.921
G44A C49G | 0.714
U8C G12A C29U U35G C62U | ≤ 0.5
C22U C24G C30G A40U | ≤ 0.5
U8C A43C C49G | 0.597
C31G A36U G48A A57C | ≤ 0.5
U32C G56C | 0.676
A15G A65C | 0.867
G10A C22G | 0.637
A21C A70C | 0.798
U3A A21C C24G G56A | ≤ 0.5
U8C C30G C49A G68A | ≤ 0.5
G10C A36G C49U | 0.551
U16A A36U | 0.552
C29A G39A C49A C66G | ≤ 0.5
U2A C27U A36G | 0.578
